Measurements from ChEMBL document CHEMBL1955811, “Inhibition of colony-stimulating-factor-1 signaling in vivo with the orally bioavailable cFMS kinase inhibitor GW2580” (Proc Natl Acad Sci U S A, 2005).
pIC50: −log10 of the molar value. Activity calls are given as the source filed them. The rule behind the calls is not given here.

Legend:
Macrophage = assay: Effect on LPS-induced IL-6 production in CSF-1-stimulated human macrophages at 0.03906 to 20 uM preincubated for 30 mins before LPS stimulation measured after 20 hrs by ELISA; type: functional, cell-based
Osteoclast [1] = assay: Inhibition of human osteoclast degradation of bone assessed as bone slice resorbed at 1 uM after 3 days by immunocytochemistry (reference value: 26.6 +/- 4.7 %); type: functional; details: 72 h
[2] = Cmax in mouse at 80 mg/kg, po; type: ADME, organism-based; design: dose 80 mg/kg, route oral; details: in vivo
Summary of the method: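 Female mice given single oral doses (20 or 80 mg/kg) in 0.5% HPMC/0.1% Tween 80. Three mice killed with CO2 per time point; plasma extracted with isopropyl alcohol/acetonitrile, then vortexed, sonicated and centrifuged. Quantified by LC/MS (APCI positive mode, multiple-reaction monitoring) against a standard curve prepared in plasma.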

Mus musculus [3] = assay: Inhibition of thioglycolate-induced macrophage influx into peritoneal cavity in mouse at 80 mg/kg, po BID administered 7 days before and 4 days after thioglycolate challenge; type: functional
Summary of the method: (§1)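 Female C3H/HEN mice (22-26 g) were dosed orally with compound suspended in 0.5% hydroxypropylmethylcellulose/0.1% Tween 80 (0.2 ml per mouse). Thioglycolate (1.5 ml) was injected i.p. on day 0. On day 4, the peritoneum was lavaged with 5 ml cold PBS containing 40 units/ml heparin, and cells were counted by hemocytometer in 0.1% crystal violet. Data are mean ± SEM; Dunnett's test.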

Osteoclast [4] = assay: Inhibition of human osteoclast attachment to plastic surface assessed cells per cm2 of plastic at 1 uM after 3 days by immunocytochemistry (reference value: 9723 +/- 1380 cells/cm2 of plastic); type: functional
Summary of the method: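 Human PBMCs from a healthy volunteer (5 × 10^5 cells in MEM/10% FCS) were seeded on plastic coverslips with RANKL and CSF-1 (30 ng/ml each) for 10 days, with medium changed every 3 days. Compound was added on day 10 (0.1% DMSO final). On day 13, total cells on the coverslips were counted by immunocytochemistry. Data are mean ± SEM.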

[5] = Protein binding in cell-culture media with rat plasma at 3 uM; type: ADME, cell-free; details: read-out: PB (converted)
Summary of the method: (§2)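 Compound at 3 μM was added to triplicate samples and incubated 1 h at 37°C. Samples were centrifuged through a 30,000-MW filter (1,500 × g, 15 min, 4°C). Percent bound was calculated from compound concentrations in the filtrate and retentate.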

PBMC [6] = assay: Effect on LPS-induced IL-6 production in human PBMC at 0.03906 to 20 uM preincubated for 30 mins before LPS stimulation measured after 20 hrs by ELISA; type: functional, cell-based
Mus musculus [7] = assay: Inhibition of LPS-stimulated TNF production in CSF-1 primed mouse at 40 mg/kg, po administered 0.5 hr before LPS challenge post CSF-1 priming measured […] after LPS challenge; type: functional
Mus musculus [8] = assay: Inhibition of LPS-stimulated IL-6 production in CSF-1 primed mouse at 40 mg/kg, po administered 0.5 hr before LPS challenge post CSF-1 priming measured […] after LPS challenge; type: functional
Mus musculus [9] = assay: Inhibition of LPS-stimulated TNF production in mouse at 20 to 80 mg/kg, po administered 4.5 hr before LPS challenge and measured […] after LPS challenge; type: functional, organism-based
[10] = Growth inhibition of CSF1-stimulated mouse M-NFS-60 cells after 3 days by spectrophotometry; type: functional; details: NFS-60, 72 h
Summary of the method: (§3)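 Cells cultured so that added serum or growth factor gave linear growth. Compound tested as a 10- to 12-point dose-response with a top concentration of 20 μM.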

[11] = Protein binding in cell-culture media with mouse plasma at 3 uM; type: ADME, cell-free; details: read-out: PB (converted); summary of the method: as §2
[12] = molecular target: Protein kinase C beta type (Homo sapiens, UniProt P05771); assay: Inhibition of human PKCb1 catalytic domain after by scintillation counting
Chain of Protein kinase C beta type (P05771 whole entry, the tested form may be a part): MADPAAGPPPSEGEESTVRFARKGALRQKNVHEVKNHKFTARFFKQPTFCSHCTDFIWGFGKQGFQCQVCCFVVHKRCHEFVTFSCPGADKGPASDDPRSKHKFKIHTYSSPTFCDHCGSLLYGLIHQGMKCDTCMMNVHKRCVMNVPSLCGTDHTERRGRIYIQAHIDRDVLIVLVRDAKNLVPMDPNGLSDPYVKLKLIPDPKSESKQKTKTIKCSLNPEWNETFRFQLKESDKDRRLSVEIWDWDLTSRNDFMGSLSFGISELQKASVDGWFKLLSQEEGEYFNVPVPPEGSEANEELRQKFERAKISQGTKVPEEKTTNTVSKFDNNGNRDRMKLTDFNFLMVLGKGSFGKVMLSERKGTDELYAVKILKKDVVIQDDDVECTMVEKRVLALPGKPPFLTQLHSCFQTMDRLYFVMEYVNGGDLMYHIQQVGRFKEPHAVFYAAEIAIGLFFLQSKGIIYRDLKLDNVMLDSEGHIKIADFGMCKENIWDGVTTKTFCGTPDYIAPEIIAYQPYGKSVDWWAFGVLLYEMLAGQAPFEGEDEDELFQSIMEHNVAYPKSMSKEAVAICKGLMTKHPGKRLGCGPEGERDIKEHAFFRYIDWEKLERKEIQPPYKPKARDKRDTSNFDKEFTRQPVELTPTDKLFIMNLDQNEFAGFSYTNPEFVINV
Summary of the method: (§4)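 Catalytic domains of the human kinases were expressed, isolated and assayed with ATP and the appropriate substrate. Compound was tested as a 10- to 12-point dose-response up to a maximal 20 μM.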

PBMC [13] = assay: Effect on LPS-induced TNF production in human PBMC at 0.03906 to 20 uM preincubated for 30 mins before LPS stimulation measured after 20 hrs by ELISA; type: functional, cell-based
Osteoclast [14] = assay: Inhibition of human osteoclast degradation of bone assessed as bone slice resorbed at 10 uM after 3 days by immunocytochemistry (reference value: 26.6 +/- 4.7 %); type: functional; details: 72 h
Osteoclast [15] = assay: Inhibition of human osteoclast degradation of bone assessed as reduction in actin ring formation per cm2 of bone at 1 uM after 3 days by immunocytochemistry (reference value: 1546 +/- 232 /cm2 of bone); type: functional
Osteoclast [16] = assay: Inhibition of human osteoclast degradation of bone assessed as reduction in 23C6(+) cells with more than 3 nuclei per cm2 of bone at 1 uM after 3 days by immunocytochemistry (reference value: 854 +/- 122 cells/cm2 of bone); type: functional
Monocyte [17] = assay: Growth inhibition of CSF-1-stimulated freshly isolated human monocytes after 3 days by spectrophotometry; type: functional, cell-based; details: 120 h, in the assay text read “after 5 days” for “after 3 days”; summary of the method: as §3
Monocyte [18] = assay: Inhibition of GMCSF-stimulated growth of freshly isolated human monocytes at 1 uM preincubated for 30 mins before inducer addition measured after 5 days by WST-1 method; type: functional; details: read-out: GI
Mus musculus [19] = assay: Inhibition of thioglycolate-induced macrophage influx into peritoneal cavity in mouse at 80 mg/kg, po BID starting 1 hr before thioglycolate challenge for 4 days; type: functional; summary of the method: as §1
[20] = Inhibition of PTH-induced Wistar rat fetal long bone degradation assessed as labeled 45Ca release in to media at 0.1 to 0.3 uM after 48 hrs by liquid scintillation spectrometry; type: functional
Summary of the method: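 Fetal rat long bones preloaded with 45CaCl2 and incubated for 24 h. PTH and compound then added; release of labelled calcium into the medium measured 48 h later.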

[21] = molecular target: T1, Protein kinase C zeta type (Homo sapiens, UniProt Q05513); assay: Inhibition of human His-tagged PKCz using biotin-(amino hexanoic acid)-FKLKRKGSFKKFA-CONH2 as substrate after 40 mins by scintillation proximity assay; summary of the method: as §4
T1 sequence (Q05513 whole entry): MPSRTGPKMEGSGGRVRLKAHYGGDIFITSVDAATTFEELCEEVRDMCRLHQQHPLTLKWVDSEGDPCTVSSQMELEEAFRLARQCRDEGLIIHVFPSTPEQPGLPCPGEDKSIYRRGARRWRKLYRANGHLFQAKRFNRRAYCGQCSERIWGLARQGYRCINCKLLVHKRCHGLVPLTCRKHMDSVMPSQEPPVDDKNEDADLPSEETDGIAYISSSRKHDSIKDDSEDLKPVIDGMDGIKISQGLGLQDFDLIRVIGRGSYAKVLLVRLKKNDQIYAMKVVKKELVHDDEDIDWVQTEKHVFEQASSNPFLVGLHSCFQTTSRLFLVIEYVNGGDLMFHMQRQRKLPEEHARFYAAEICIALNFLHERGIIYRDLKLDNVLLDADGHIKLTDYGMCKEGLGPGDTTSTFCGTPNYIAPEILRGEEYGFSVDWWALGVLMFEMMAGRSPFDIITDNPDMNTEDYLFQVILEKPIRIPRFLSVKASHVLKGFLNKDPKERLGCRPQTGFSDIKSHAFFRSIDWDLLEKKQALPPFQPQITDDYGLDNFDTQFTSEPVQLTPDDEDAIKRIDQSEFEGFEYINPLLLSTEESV

COc1ccc(COc2ccc(Cc3cnc(N)nc3N)cc2OC)cc1 [GW632580X]
Activity (Macrophage): inactive
bone resorption (%) at 1 µM (Osteoclast [1]): 3.3%
Cmax [2]: 400 nM
inhibition in vivo at 80 mg/kg (Mus musculus [3]): 45%
Activity (Osteoclast [4]): 2984 /cm2
fraction unbound at 3 µM [5]: 0.05
Activity (PBMC [6]): inactive
inhibition in vivo at 40 mg/kg (Mus musculus [7]): 63%
inhibition in vivo at 40 mg/kg (Mus musculus [8]): -6%
inhibition (Mus musculus [9]): Active
pIC50 [10]: 6.48
fraction unbound at 3 µM [11]: 0.07
pIC50 [12]: < 4.89
Activity (PBMC [13]): inactive
bone resorption (%) at 10 µM (Osteoclast [14]): 1.2%
Activity (Osteoclast [15]): 479 /cm2
Activity (Osteoclast [16]): 244 /cm2
pIC50 (Monocyte [17]): 6.33
inhibition of growth at 1 µM (Monocyte [18]): 80%
inhibition in vivo at 80 mg/kg (Mus musculus [19]): 25%
inhibition (INH) [20]: 30%
pIC50 [21]: < 4.62
